Measured values: ChEMBL document CHEMBL1133101, “7-Methyl-6,7,8,9,14,15-hexahydro-5H-benz[d]indolo[2,3-g]azecine: a new heterocyclic system and a new lead compound for dopamine receptor antagonists” (J Med Chem, 2000)

Assays:
[1] = target: Serotonin 2 (5-HT2) receptor (Rattus norvegicus, UniProt P30994+P08909+P14842); assay: Binding affinity against 5-hydroxytryptamine 2 receptor in rat striatum using [3H]-RP62203; type: tissue-based
[2] = target: T1, Adenosine receptor A1 (Homo sapiens) (UniProt P30542); assay: Percent decrease in Adenosine A1 receptor binding using CPDPX; parameters: scale not given: the % may be the effect or the level left
T1 sequence (whole entry): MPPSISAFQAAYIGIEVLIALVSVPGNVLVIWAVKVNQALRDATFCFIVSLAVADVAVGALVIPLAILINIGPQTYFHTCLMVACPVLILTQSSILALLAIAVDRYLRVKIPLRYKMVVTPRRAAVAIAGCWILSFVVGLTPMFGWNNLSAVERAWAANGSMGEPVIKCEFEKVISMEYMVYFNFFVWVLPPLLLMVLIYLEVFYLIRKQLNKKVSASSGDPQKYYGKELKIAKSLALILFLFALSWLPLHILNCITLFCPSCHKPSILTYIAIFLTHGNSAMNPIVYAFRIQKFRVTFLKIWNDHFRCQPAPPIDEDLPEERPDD

[3] = target: Adrenergic receptor alpha-1 (Homo sapiens) (UniProt P35348+P25100+P35368); assay: Percent decrease in Alpha-1 adrenergic receptor binding using prazosin; type: protein assay
Outline: (§1)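 Preliminary screen of receptors isolated from rat or pig tissues, run with minor changes to standard procedures. Each compound was tested at a single fixed concentration for each receptor. The read-out was the percent decrease in binding of the named radioligand.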

[4] = target: Angiotensin II receptor (Homo sapiens) (UniProt P30556+P50052); assay: Percent decrease of Angiotensin II receptor binding; type: protein assay; parameters: concentration or dose not given beside the values; outline: as §1
[5] = Percent decrease in Bradykinin receptor binding; parameters: concentration or dose not given beside the values; outline: as §1
D(1A) dopamine receptor = D(1A) dopamine receptor (Rattus norvegicus, UniProt P18901); assay: Binding affinity against Dopamine receptor D1 of rat striatal receptor using [3H]SCH-23390
Outline: (§2)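 Rat striatal receptor preparations were used, with [3H]SCH23390 for D1, [3H]spiperone for D2 and [3H]RP62203 for 5-HT2. Ki ([…]) was derived from competitive displacement of the radioligand, with n = 3–7.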

D(2) dopamine receptor = D(2) dopamine receptor (Rattus norvegicus, UniProt P61169); assay: Binding affinity against Dopamine receptor D2 of rat striatal mambranes using [3H]spiperone; outline: as §2
[6] = target: T2, Muscarinic acetylcholine receptor M1 (Homo sapiens) (UniProt P11229); assay: Percent decrease of Muscarinic acetylcholine receptor M1 binding using pirenzepine; parameters: scale not given: the % may be the effect or the level left; outline: as §1
T2 sequence (whole entry): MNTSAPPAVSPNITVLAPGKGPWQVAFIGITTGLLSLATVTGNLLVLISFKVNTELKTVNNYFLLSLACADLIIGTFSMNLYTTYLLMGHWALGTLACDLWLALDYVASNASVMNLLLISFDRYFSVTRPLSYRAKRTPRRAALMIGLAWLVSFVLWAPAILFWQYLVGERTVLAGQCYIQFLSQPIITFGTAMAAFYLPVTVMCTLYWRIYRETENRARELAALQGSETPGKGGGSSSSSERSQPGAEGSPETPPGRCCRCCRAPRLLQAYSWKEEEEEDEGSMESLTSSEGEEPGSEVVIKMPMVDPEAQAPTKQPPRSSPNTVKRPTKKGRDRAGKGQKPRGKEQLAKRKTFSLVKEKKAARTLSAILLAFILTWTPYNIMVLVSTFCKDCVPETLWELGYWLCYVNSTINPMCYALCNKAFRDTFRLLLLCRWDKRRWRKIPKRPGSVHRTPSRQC

[7] = target: Glutamate [NMDA] receptor (Homo sapiens) (UniProt Q05586+Q12879+Q13224+O15399+O60391+Q14957+Q8TCU5); assay: Percent decrease of N-methyl-D-aspartate glutamate receptor binding using MK-801; type: protein-complex assay; parameters: concentration or dose not given beside the values; outline: as §1
[8] = target: T3, Glutamate receptor ionotropic AMPA (Homo sapiens) (UniProt P48058+P42263+P42262+P42261); assay: Percent decrease in Quisqualate receptor binding using AMPA; type: protein-complex assay; parameters: scale not given: the % may be the effect or the level left; outline: as §1
[9] = target: D(1A) dopamine receptor (Rattus norvegicus) (UniProt P18901); assay: Percent decrease of Dopamine receptor D1 binding using SCH-23390; parameters: scale not given: the % may be the effect or the level left
[10] = target: Serotonin 2 (5-HT2) receptor (Rattus norvegicus) (UniProt P30994+P08909+P14842); assay: Percent decrease in 5-hydroxytryptamine 2 receptor binding using ketanserin; type: protein assay; parameters: scale not given: the % may be the effect or the level left; outline: as §1
[11] = target: T1, Adenosine receptor A1 (Homo sapiens); assay: Percent decrease in adenosine-A1-receptor binding using CPDPX; parameters: scale not given: the % may be the effect or the level left; outline: as §1
[12] = target: D(2) dopamine receptor (Rattus norvegicus) (UniProt P61169); assay: Percent decrease in Dopamine receptor D2 binding using spiperone; parameters: scale not given: the % may be the effect or the level left; outline: as §1
[13] = target: T3, Glutamate receptor ionotropic AMPA (Homo sapiens); assay: Percent decrease of Quisqualate receptor binding using AMPA; type: protein-complex assay; parameters: scale not given: the % may be the effect or the level left; outline: as §1

Sequence of Serotonin 2 (5-HT2) receptor (Rattus norvegicus) (P08909 whole entry, looked up): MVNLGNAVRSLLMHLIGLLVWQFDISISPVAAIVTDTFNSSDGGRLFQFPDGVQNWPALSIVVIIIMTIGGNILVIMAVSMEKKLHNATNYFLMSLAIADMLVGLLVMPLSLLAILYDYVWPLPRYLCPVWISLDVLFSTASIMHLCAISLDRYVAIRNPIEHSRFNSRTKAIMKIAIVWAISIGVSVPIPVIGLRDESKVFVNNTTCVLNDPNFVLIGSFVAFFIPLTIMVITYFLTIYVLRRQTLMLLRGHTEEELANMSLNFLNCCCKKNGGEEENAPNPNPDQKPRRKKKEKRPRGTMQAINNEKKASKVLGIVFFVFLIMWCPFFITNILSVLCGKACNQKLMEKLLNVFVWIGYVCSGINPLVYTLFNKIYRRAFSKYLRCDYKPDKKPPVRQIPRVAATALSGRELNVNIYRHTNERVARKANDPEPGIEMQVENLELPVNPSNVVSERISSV
Sequence of Serotonin 2 (5-HT2) receptor (Rattus norvegicus) (P14842 whole entry, looked up): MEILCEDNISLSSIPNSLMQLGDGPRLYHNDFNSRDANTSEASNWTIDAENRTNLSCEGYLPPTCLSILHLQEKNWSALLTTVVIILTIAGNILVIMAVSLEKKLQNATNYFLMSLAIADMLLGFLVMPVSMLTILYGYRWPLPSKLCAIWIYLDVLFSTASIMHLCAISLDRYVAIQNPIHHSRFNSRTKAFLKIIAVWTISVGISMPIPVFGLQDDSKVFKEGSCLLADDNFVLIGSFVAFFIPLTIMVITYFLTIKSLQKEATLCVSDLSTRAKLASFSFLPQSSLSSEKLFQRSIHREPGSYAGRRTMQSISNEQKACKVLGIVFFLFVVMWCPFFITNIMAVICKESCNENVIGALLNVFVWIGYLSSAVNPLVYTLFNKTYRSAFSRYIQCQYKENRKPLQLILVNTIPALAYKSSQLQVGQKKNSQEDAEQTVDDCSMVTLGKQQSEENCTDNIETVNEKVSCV
Sequence of Serotonin 2 (5-HT2) receptor (Rattus norvegicus) (P30994 whole entry, looked up): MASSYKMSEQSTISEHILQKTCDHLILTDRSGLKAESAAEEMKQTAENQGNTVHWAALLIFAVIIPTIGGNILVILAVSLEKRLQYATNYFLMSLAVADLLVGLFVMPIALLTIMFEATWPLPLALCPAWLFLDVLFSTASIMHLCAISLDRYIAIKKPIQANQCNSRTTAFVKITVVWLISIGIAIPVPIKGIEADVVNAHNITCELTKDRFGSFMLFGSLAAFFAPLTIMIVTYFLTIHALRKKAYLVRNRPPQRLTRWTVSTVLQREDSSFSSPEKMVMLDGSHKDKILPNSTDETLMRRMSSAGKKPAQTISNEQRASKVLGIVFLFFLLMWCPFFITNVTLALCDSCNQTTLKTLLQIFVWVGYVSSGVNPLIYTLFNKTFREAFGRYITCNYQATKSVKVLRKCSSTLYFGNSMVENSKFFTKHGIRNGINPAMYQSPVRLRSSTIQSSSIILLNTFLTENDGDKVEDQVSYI
Sequence of D(2) dopamine receptor (Rattus norvegicus) (P61169 whole entry): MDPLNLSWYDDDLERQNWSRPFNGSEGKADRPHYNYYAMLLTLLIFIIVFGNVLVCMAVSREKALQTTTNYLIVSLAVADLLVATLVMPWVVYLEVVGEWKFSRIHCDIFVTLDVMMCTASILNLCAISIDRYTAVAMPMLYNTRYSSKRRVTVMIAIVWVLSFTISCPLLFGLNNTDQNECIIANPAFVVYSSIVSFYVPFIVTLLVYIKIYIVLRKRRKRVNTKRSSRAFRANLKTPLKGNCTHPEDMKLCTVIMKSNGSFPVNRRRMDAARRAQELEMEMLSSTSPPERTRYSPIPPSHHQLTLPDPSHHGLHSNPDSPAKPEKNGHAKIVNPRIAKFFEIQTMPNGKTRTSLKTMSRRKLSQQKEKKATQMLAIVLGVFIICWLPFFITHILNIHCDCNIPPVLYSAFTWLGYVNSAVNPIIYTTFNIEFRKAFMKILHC
Sequence of D(1A) dopamine receptor (P18901 whole entry): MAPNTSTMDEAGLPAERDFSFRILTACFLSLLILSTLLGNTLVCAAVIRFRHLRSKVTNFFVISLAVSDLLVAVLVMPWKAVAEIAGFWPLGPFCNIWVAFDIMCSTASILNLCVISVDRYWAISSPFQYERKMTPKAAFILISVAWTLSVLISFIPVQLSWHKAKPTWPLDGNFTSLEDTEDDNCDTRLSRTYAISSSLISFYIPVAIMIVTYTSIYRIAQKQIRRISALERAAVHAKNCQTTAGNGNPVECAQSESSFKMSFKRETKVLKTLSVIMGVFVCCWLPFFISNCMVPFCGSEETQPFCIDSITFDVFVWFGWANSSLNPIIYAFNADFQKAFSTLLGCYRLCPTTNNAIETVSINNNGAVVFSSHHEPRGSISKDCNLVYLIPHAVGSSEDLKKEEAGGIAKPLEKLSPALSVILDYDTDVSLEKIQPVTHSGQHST
Sequence of D(1A) dopamine receptor (Rattus norvegicus) (P18901 whole entry, looked up): as the sequence (P18901 whole entry) above
Sequence of D(2) dopamine receptor (P61169 whole entry): as the sequence (P61169 whole entry) above

Row | SMILES | Ki [1] | Activity [2] | Decrease [3] | Activity [4] | Activity [5] | Ki (D(1A) dopamine receptor) | Ki (D(2) dopamine receptor) | Activity [6] | Activity [7] | Activity [8] | Activity [9] | Activity [10] | Activity [11] | Activity [12] | Activity [13]
1 | CN1CCc2ccccc2Cc2[nH]c3ccccc3c2CC1 | 20 nM | 5% | -97% | 6% | -2% | 0.08 nM | 6 nM | -9% | -18% | -3% | -99% | – | – | – | –
2 | c1ccc2c(c1)CCN1CCc3c([nH]c4ccccc34)C21 (stereo not drawn) | – | – | -82% | 0% | -2% | – | – | -22% | -33% | – | – | -41% | 13% | -19% | 3%
3 | c1ccc2c3c([nH]c2c1)C1c2[nH]c4ccccc4c2CCN1CC3 | – | – | -88% | 0% | 2% | – | – | -18% | -52% | – | – | -52% | 17% | -51% | -1%
4 | COc1cc2c(cc1OC)C1c3[nH]c4ccccc4c3CCN1CC2 (stereo not drawn) | – | – | -94% | 6% | 9% | – | – | -11% | -14% | – | – | -32% | 26% | -11% | -1%
